Hits are enriched below; roughly 2.4% of the tested compounds scored in any of these assays.
NPY Y1 blocker: antagonists of human neuropeptide Y receptor Y1; HEK293-CNG Y1 cells, membrane potential fluorescence; NPY at EC95, then isoproterenol; P25929; AID 1040; inhibition, % at 3.6 µM; hit rate 1% among 200,000;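 active = inhibition above the campaign mean inhibition of all tested compounds plus 3 SD, cut at about 20% in these data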
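Assay system: HEK293 cells with Y1 receptor plus CNG channel | Probe or stimulus: NPY (25 nM), isoproterenol (1 µM), Ro 20-1724 (25 µM) | Timing: Compound incubation 1 h at room temperature, readout 45 min post-stimulation | Measured by: Membrane-potential fluorescent dye readout | Benchmarks: High control isoproterenol alone, low control NPY with isoproterenol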
NPY Y2 blocker: blocks the human neuropeptide Y Y2 receptor; NPY-Y2 expressing cells, antagonist mode; hit rate 0.99% among 140,000; AID 793; inhibition, % at 2.7 µM; in the data active = inhibition above about 17%
NPY1 pot ag: potentiators or agonists of human neuropeptide Y receptor Y1; hit rate 0.37% among 220,000; AID 1304; NPY-Y1 expressing cells, potentiator/agonist activation; activation, % at 3.6 µM; in the data active = activation above about 33%, passing the limit was not always enough;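 also: cells stimulated with NPY at EC10 then isoproterenol at EC100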
NPY2 pot ag: potentiates or activates human NPY-Y2 receptor; hit rate 0.45% among 220,000; activation, % at 3.6 µM; cells expressing NPY-Y2, potentiator/agonist read-out; in the data active = activation above about 27%;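 also: cells stimulated with NPY near EC25 plus isoproterenol at EC100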
S1P4 antagonist: blocks the human S1P4 receptor. O95977. S1P4-expressing cells, antagonist mode, reporter read-out. inhibition, % at 4.98 µM. hit rate 0.26% among 220,000. AID 1510; in the data active = inhibition above about 29%
S1P4 agonist: activates the human S1P4 receptor; O95977; S1P4-expressing cell line, agonist reporter assay; activation, % at 4.98 µM; hit rate 0.35% among 220,000; AID 1509; in the data active = activation above about 11%
S1P4 agonist cf: confirmation of human S1P4 receptor agonists; shares compounds with S1P4 agonist; S1P4 agonist cell-based reporter assay; activation, % at 4.98 µM; hit rate 7% among 740; in the data active = activation above about 12%
S1P1 ag: activates human S1P1, counter-screen for S1P4 agonists. shares compounds with S1P4 agonist. S1P1 agonist cell-based assay, activation. activation, % at 4.98 µM. hit rate 4% among 740. AID 1563; in the data active = activation above about 21%
Target sequence (P21453 whole entry, looked up): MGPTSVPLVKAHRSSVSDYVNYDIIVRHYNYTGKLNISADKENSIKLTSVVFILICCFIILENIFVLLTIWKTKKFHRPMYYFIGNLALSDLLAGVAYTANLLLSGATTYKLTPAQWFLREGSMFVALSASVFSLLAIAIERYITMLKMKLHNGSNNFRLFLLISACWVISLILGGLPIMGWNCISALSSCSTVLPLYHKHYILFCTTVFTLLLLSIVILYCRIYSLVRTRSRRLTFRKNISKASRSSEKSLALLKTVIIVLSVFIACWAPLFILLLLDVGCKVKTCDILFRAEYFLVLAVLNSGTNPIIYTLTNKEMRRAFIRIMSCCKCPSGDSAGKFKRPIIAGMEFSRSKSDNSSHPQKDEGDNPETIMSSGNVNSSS
Each line names hits and unclear results; the compound was inactive in the other large screens (follow-up assays come after a bar, where shown).

Cc1cc(/C(N)=N/OC(=O)Nc2ccc(Cl)cc2)no1	none (no result: NPY Y1 blocker, NPY Y2 blocker)
CCOc1cc(N2CCOCC2)c(OCC)cc1NC(=O)c1ccc(C)cc1	S1P4 agonist 155.0 (no result: NPY Y2 blocker) | S1P4 agonist cf inactive | S1P1 ag inactive
Clc1ccc(C2=NN(c3ccccc3)C(c3ccco3)C2)cc1 (configuration not stated)	S1P4 agonist 20.4 (no result: NPY Y1 blocker, NPY Y2 blocker) | S1P4 agonist cf 14.2 | S1P1 ag 30.3
CCOC(=O)c1ccc(N2C(=O)c3n[nH]c(C)c3C2c2cccnc2)cc1 (configuration not stated)	none
CCC1(C(=O)OC)CCc2c(cc(OC)c3ccccc23)C1=O (configuration not stated)	S1P4 agonist 12.7 (no result: NPY Y1 blocker, NPY Y2 blocker) | S1P4 agonist cf inactive | S1P1 ag inactive
Cc1nc2cc(NC(=O)NCc3ccco3)ccc2o1	S1P4 agonist 19.6 | S1P4 agonist cf inactive | S1P1 ag inactive
CN1CCN(CCCNC(=O)c2ccc(/C=C3\Sc4ccccc4N(Cc4ccc(F)cc4)C3=O)cc2)CC1	S1P4 agonist 23.1 (no result: NPY Y2 blocker) | S1P4 agonist cf inactive | S1P1 ag inactive
CCN(c1ccccc1)S(=O)(=O)c1cc([N+](=O)[O-])ccc1N	S1P4 agonist 17.0 (no result: NPY Y2 blocker) | S1P4 agonist cf 18.9 | S1P1 ag inactive
O=[N+]([O-])c1cccc(NC(=S)NCCc2ccccc2)c1	S1P4 agonist 20.3 | S1P4 agonist cf inactive | S1P1 ag inactive
Cc1ccc(NC(=O)Cn2cnc3ccccc32)cc1C	S1P4 agonist 57.6 (no result: NPY Y2 blocker) | S1P4 agonist cf inactive | S1P1 ag inactive
CN(CC(=O)Nc1ccccc1Cl)CC(=O)Nc1ccccc1[N+](=O)[O-]	none (no result: NPY Y2 blocker)
COc1cc(CC(=O)Nc2cccc(SC)c2)cc(OC)c1OC	S1P4 agonist 44.6 (no result: NPY Y2 blocker) | S1P4 agonist cf inactive | S1P1 ag inactive
O=C(CSCc1ccc(Cl)cc1)Nc1ccc(S(=O)(=O)N2CCCCCC2)cc1	S1P4 agonist 14.6 | S1P4 agonist cf inactive | S1P1 ag inactive
CN(c1nc2nonc2nc1NC1CC1)C1CCOC1 (configuration not stated)	S1P4 agonist 12.3 (no result: NPY Y2 blocker) | S1P4 agonist cf inactive | S1P1 ag inactive
COCCNC(=O)[C@@]1(Cc2ccccc2)C=C[C@@H](C)N1C(C)=O	none
CCOC(=O)c1c(NC(=O)Cn2nc(C(=O)O)c3ccccc3c2=O)sc(CC)c1C	none (no result: NPY Y2 blocker)
Cc1cc2cc3c(=O)[nH]c(=O)[nH]c3nc2cc1C	none (no result: NPY Y1 blocker, NPY Y2 blocker)
Cc1ccc(NC(=O)CN(C)C(=O)CCCN2C(=O)c3ccccc3C2=O)cc1	S1P4 agonist 38.3 | S1P4 agonist cf inactive | S1P1 ag inactive
O=c1c2c3c(sc2nc2sc(CN4CCOCC4)cn12)CCCC3	S1P4 agonist 40.5 | S1P4 agonist cf inactive | S1P1 ag inactive
Clc1ccc(CN2C3=NCCCN3c3ccccc32)cc1	none
CCOC(=O)c1sc(NC(=S)NC(=O)c2ccco2)nc1C	S1P4 agonist 33.7 | S1P4 agonist cf inactive | S1P1 ag inactive
Cc1ccc(/C=C/S(=O)(=O)NCc2ccc(F)cc2)cc1	none (no result: NPY Y2 blocker)
Cc1ccccc1CC1(CO)CCCN(C(=O)c2ccc(F)cc2)C1 (configuration not stated)	none (no result: NPY Y2 blocker)
CCOc1ccc(-c2cc(C(=O)OC)[nH]n2)cc1	none (no result: NPY Y2 blocker)
C=CCn1c(SCC(=O)Nc2nnc(CC)s2)nnc1-c1ccco1	S1P4 agonist 29.1 | S1P4 agonist cf inactive | S1P1 ag inactive
CCCn1c(CN(C)Cc2ccccc2)nc2c1c(=O)n(C)c(=O)n2C	none
Cc1ccc(/C=C(\C#N)C(=O)Nc2ccccn2)o1	none (no result: NPY Y2 blocker)
CCN(CC)C(=O)CSc1ncnc2sc(C)c(C)c12	none (no result: NPY Y2 blocker)
O=C(N1CCN(CCO)CC1)N1c2ccccc2CCc2ccccc21	none (no result: NPY Y1 blocker, NPY Y2 blocker)
COCCCNC(=O)C1CCN(C(=O)Nc2ccc(Cl)cc2)CC1	S1P4 agonist 60.7 | S1P4 agonist cf inactive | S1P1 ag inactive
C=C(C(=O)c1ccccc1)C(C(=C)C(=O)c1ccccc1)c1ccc(OC)cc1	none (no result: NPY Y1 blocker, NPY Y2 blocker)
Cc1ccc(S(=O)(=O)N2CCc3ccccc3C2CC(=O)O)cc1 (configuration not stated)	S1P4 agonist 25.9 (no result: NPY Y1 blocker, NPY Y2 blocker) | S1P4 agonist cf inactive | S1P1 ag inactive
CC(=O)c1cnc2sccn2c1=O	S1P4 agonist 16.1 (no result: NPY Y2 blocker) | S1P4 agonist cf inactive | S1P1 ag inactive

Screens as filed in PubChem BioAssay.
